Results as given in ChEMBL document CHEMBL3352280, “Modulation of cAMP-specific PDE without emetogenic activity: new sulfide-like PDE7 inhibitors” (J Med Chem, 2014).
Active and inactive are the calls of the source. The calls are words filed in the database; no cut-off is given here.

Assays:
[1] = target: cGMP-inhibited 3',5'-cyclic phosphodiesterase 3A (Homo sapiens) (UniProt Q14432); assay: Inhibition of human recombinant PDE3A assessed as inhibition of hydrolysis of [3H]cAMP at 10 uM after 20 mins by scintillation proximity assay
Chain of cGMP-inhibited 3',5'-cyclic phosphodiesterase 3A (Homo sapiens) (Q14432 whole entry): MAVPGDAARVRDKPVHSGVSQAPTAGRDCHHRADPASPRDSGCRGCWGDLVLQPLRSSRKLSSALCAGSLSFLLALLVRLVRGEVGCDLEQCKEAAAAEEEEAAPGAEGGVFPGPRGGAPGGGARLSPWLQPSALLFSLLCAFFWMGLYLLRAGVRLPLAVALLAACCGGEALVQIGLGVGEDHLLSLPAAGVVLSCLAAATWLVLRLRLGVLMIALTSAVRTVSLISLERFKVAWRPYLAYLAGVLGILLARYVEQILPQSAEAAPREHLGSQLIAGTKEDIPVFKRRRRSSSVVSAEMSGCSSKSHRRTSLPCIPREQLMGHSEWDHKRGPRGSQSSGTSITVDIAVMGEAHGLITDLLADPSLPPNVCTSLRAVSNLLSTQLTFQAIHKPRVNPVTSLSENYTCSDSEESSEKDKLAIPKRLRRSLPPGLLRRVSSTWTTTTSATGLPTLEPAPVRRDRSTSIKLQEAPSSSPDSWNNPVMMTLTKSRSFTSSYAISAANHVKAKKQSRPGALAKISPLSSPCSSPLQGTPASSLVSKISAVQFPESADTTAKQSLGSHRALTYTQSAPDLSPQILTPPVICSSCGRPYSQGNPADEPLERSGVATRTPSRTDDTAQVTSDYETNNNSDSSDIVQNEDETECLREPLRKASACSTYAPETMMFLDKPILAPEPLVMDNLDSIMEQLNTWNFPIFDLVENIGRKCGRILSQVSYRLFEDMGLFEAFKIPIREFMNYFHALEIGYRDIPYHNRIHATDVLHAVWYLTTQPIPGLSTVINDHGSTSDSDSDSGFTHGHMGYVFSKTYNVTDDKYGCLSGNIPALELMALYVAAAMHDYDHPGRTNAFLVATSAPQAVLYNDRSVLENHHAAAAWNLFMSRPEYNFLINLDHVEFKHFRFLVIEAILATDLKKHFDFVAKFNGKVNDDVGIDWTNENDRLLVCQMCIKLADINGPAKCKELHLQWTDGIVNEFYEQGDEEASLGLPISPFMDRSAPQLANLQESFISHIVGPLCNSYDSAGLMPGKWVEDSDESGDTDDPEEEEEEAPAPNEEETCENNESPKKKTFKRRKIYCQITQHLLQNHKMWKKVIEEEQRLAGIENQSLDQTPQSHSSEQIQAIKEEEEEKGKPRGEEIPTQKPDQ
Procedure, shortened: (§1)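 Scintillation proximity assay with human recombinant enzyme: PDE7A1 0.02 U, PDE3A 0.02 U, PDE7B 0.5 U, PDE8A 0.5 U. Enzyme incubated with 5 nCi [3H]cAMP and inhibitor in kit buffer for 20 min at 30 °C. SPA beads added and shaken 1 h at room temperature, settled 30 min, radioactivity counted.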

Mus musculus [2] = assay: Emetogenic potential in surrogate emesis CD1 mouse model assessed as effect on xyclacine/ketamine-induced loss of righting reflex at 1 mg/kg, sc; conditions: in vivo
[3] = target: T1, High affinity 3',5'-cyclic-AMP phosphodiesterase 7A (Homo sapiens, UniProt Q13946); assay: Inhibition of human recombinant PDE7A1 assessed as inhibition of hydrolysis of [3H]cAMP at 10 uM after 20 mins by scintillation proximity assay; procedure, shortened: as §1
T1 sequence (Q13946 whole entry): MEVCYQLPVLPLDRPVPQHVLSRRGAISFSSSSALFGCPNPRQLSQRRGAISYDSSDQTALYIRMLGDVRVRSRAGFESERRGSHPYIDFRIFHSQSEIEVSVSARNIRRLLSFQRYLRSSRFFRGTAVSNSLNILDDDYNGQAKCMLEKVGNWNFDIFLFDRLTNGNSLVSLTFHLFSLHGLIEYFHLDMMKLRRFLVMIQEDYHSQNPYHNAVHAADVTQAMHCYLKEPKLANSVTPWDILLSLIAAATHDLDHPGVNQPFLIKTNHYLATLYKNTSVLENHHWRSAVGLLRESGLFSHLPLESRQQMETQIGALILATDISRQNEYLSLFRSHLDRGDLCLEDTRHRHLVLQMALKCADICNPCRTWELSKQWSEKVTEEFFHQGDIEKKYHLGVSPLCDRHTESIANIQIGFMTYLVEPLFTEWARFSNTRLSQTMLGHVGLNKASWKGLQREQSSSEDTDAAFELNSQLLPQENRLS

Mus musculus [4] = assay: Emetogenic potential in surrogate emesis CD1 mouse model assessed as effect on xyclacine/ketamine-induced loss of righting reflex at 1 mg/kg, sc; format: ADME, organism-based; parameters: dose 1 mg/kg, route subcutaneous; conditions: in vivo
Procedure, shortened: (§2)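 Male CD1 mice (25–30 g) anesthetized ip with xylazine 10 mg/kg plus ketamine 100 mg/kg. Test agent or vehicle given sc 15 min later in 60% PEG/saline (0.1 mL/10 g). Duration of anesthesia is timed to return of righting reflex. Mean ± SEM, n = 10–19 per group, ANOVA with Dunnett post hoc test.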

[5] = target: cAMP and cAMP-inhibited cGMP 3',5'-cyclic phosphodiesterase 10A (Homo sapiens) (UniProt Q9Y233); assay: Inhibition of human recombinant PDE10A assessed at 10 uM after 20 mins by scintillation proximity assay
[6] = target: T2, 3',5'-cyclic-AMP phosphodiesterase 4D (Homo sapiens, UniProt Q08499); assay: Inhibition of human recombinant PDE4D3 assessed at 10 uM after 60 mins by IMAP fluorescence polarization assay
T2 sequence (Q08499 whole entry): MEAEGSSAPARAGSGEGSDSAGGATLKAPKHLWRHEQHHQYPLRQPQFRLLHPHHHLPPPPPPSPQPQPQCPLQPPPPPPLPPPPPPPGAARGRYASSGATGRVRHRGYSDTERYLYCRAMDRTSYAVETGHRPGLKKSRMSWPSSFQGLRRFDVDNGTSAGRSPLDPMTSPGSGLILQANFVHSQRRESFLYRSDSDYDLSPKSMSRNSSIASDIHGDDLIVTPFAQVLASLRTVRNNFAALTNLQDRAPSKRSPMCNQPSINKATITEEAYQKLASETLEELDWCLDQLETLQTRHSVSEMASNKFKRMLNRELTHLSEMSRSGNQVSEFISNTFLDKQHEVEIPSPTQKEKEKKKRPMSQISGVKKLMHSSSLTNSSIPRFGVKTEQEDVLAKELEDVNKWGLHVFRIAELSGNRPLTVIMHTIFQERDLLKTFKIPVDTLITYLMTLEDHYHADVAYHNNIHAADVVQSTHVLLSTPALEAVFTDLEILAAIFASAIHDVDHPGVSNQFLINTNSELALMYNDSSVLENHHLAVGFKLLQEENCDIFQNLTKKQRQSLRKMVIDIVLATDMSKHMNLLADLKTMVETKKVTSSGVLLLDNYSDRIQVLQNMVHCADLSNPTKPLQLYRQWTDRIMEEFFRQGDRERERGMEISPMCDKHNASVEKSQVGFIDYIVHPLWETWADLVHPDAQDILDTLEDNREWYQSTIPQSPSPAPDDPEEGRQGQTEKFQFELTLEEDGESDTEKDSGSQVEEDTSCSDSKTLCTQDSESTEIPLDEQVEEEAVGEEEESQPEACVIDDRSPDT

[7] = target: High affinity cAMP-specific and IBMX-insensitive 3',5'-cyclic phosphodiesterase 8A (Homo sapiens) (UniProt O60658); assay: Inhibition of PDE8A (unknown origin) at 10 uM; procedure, shortened: as §1
Chain of High affinity cAMP-specific and IBMX-insensitive 3',5'-cyclic phosphodiesterase 8A (Homo sapiens) (O60658 whole entry): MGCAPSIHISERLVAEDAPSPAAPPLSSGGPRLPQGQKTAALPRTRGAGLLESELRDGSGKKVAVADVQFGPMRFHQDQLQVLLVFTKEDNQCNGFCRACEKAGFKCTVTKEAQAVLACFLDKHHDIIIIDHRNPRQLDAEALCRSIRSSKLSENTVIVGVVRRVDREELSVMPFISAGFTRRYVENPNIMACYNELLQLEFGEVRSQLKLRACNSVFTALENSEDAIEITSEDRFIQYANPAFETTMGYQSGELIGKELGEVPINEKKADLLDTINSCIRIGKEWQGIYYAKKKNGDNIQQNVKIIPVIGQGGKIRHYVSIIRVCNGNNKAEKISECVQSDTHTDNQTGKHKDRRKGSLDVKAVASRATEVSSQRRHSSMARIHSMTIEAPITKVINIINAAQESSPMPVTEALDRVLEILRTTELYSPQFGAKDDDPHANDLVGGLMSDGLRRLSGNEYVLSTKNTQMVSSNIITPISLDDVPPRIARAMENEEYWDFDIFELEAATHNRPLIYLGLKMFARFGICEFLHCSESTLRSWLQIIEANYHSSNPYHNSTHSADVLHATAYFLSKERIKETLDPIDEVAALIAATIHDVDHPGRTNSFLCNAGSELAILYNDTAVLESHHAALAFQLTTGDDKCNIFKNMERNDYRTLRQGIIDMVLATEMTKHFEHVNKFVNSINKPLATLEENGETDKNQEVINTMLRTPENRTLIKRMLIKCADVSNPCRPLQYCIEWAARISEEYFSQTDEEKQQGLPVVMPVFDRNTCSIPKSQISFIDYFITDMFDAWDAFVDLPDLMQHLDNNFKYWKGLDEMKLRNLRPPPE

[8] = target: T3, 3',5'-cyclic-AMP phosphodiesterase 4B (Homo sapiens, UniProt Q07343); assay: Inhibition of human recombinant PDE4B2 assessed at 10 uM after 60 mins by IMAP fluorescence polarization assay
T3 sequence (Q07343 whole entry): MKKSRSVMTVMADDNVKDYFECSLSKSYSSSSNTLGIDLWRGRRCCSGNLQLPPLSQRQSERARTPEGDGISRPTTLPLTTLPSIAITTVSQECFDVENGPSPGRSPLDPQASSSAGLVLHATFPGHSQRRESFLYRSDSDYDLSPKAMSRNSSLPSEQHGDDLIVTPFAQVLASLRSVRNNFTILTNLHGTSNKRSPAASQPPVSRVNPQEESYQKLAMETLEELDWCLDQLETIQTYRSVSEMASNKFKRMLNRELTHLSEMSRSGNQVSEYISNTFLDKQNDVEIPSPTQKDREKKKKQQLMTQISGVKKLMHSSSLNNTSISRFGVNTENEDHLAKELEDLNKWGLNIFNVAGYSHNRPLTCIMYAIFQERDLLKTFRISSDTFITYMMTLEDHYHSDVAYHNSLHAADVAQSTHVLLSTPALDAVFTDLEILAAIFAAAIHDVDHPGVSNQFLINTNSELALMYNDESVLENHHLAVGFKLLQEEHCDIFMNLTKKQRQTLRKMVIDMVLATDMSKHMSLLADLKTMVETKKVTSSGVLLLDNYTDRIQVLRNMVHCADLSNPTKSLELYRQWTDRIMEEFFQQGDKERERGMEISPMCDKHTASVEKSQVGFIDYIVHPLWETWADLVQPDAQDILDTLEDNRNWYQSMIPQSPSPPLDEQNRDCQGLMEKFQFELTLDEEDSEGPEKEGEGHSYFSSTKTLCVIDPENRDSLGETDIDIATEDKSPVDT

SH-SY5Y [9] = assay: Cytoprotective activity against 6-OHDA-induced death of human SH-SY5Y cells pretreated for 1 hr at 30 uM measured 16 hrs post 6-OHDA challenge by MTT assay; format: functional, cell-based; conditions: 10 uM, in the assay text read “10 uM” for “30 uM”
Procedure, shortened: (§3)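 Human neuroblastoma SH-SY5Y grown in F12/EMEM with 2 mM glutamine, 1% nonessential amino acids and 15% FBS at 37 °C, 5% CO2. Semiconfluent cells pretreated 1 h with compound, then 6-OHDA (35 μM) added for 16 h. Viability by MTT (0.5 mg/mL, 4 h), SDS/HCl solubilisation, absorbance 595 nm. Mean ± SD of three experiments.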

Mus musculus [10] = assay: Emetogenic potential in surrogate emesis CD1 mouse model assessed as effect on xyclacine/ketamine-induced loss of righting reflex at 2.5 to 10 mg/kg, sc; format: ADME, organism-based; parameters: dose 2.5-10 mg/kg, route subcutaneous; conditions: in vivo; procedure, shortened: as §2
Microglia = assay: Inhibition of LPS-induced NO production in rat microglia treated for 1 hr at 10 uM before LPS challenge measured after 24 hrs by Griess assay; format: functional
Procedure, shortened: (§4)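 After 2 days, cells were pretreated with compound (10 μM), then LPS (10 μg/mL) was added for 24 h. Nitrite in the supernatant was measured by Griess reagent (15 min, room temperature, absorbance 492/540 nm). Mean ± SD of three experiments.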

SH-SY5Y [11] = assay: Cytoprotective activity against 6-OHDA-induced death of human SH-SY5Y cells pretreated for 1 hr at 10 uM measured 16 hrs post 6-OHDA challenge by MTT assay; format: functional, cell-based; procedure, shortened: as §3
[12] = target: T4, 3',5'-cyclic-AMP phosphodiesterase 7B (Homo sapiens, UniProt Q9NP56); assay: Inhibition of human recombinant PDE7B assessed as inhibition of hydrolysis of [3H]cAMP after 20 mins by scintillation proximity assay; procedure, shortened: as §1
T4 sequence (Q9NP56 whole entry): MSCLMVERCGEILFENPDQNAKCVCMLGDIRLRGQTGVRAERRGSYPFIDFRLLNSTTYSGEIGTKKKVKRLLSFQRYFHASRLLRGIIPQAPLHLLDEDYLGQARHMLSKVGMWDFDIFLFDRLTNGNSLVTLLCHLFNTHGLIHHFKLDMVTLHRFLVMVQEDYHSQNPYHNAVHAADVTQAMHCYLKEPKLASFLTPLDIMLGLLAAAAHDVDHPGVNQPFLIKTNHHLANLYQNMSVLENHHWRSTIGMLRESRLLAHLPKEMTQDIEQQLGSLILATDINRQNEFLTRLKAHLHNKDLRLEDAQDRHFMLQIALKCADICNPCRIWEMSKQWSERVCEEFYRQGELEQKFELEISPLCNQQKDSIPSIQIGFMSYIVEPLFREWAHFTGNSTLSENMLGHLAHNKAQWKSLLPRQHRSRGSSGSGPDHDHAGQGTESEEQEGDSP

Astrocyte [13] = assay: Inhibition of LPS-induced NO production in rat astrocytes treated for 1 hr at 10 uM before LPS challenge measured after 24 hrs by Griess assay; format: functional, cell-based; procedure, shortened: as §4
[14] = target: Dual specificity calcium/calmodulin-dependent 3',5'-cyclic nucleotide phosphodiesterase 1A (Homo sapiens) (UniProt P54750); assay: Inhibition of human recombinant PDE1A assessed at 10 uM after 60 mins by IMAP fluorescence polarization assay
Chain of Dual specificity calcium/calmodulin-dependent 3',5'-cyclic nucleotide phosphodiesterase 1A (Homo sapiens) (P54750 whole entry): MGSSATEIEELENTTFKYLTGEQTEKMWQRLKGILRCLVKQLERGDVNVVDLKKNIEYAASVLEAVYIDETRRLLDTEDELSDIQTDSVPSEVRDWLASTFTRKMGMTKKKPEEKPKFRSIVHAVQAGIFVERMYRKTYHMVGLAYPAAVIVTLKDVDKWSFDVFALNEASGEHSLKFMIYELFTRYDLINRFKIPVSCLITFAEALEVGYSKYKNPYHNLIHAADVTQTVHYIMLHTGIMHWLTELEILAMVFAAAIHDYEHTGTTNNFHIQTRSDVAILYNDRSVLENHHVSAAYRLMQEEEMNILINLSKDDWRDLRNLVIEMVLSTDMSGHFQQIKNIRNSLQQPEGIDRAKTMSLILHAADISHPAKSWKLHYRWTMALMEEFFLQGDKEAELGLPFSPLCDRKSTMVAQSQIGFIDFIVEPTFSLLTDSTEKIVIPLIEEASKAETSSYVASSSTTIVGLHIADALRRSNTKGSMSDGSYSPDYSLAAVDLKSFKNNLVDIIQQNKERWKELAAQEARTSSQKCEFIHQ
Procedure, shortened: (§5)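 Fluorescence polarization IMAP assay. PDE1 at 2 U and PDE9 at 0.05 U, incubated with 1 nM fluorescein-cAMP (or fluorescein-cGMP for PDE5) plus inhibitor for 60 min at ambient temperature. Stopped with IMAP binding reagent, stood 1 h, FP ratio read. IC50 from a sigmoidal fit of FP versus log concentration. Means ± SD of two experiments with duplicates.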

[15] = target: cGMP-specific 3',5'-cyclic phosphodiesterase (Homo sapiens) (UniProt O76074); assay: Inhibition of human recombinant PDE5A assessed at 10 uM after 60 mins by IMAP fluorescence polarization assay; procedure, shortened: as §5
Phosphodiesterase 7 = Phosphodiesterase 7 (Homo sapiens, UniProt Q13946+Q9NP56); assay: Inhibition of PDE7 in human SH-SY5Y cells assessed as increase in CREB phosphorylation at 10 uM by Western blot analysis
Chain of Phosphodiesterase 7 (Q13946 whole entry, looked up): as the sequence (Q13946 whole entry) above
Chain of Phosphodiesterase 7 (Q9NP56 whole entry, looked up): as the sequence (Q9NP56 whole entry) above

[16] = target: High affinity cGMP-specific 3',5'-cyclic phosphodiesterase 9A (Homo sapiens) (UniProt O76083); assay: Inhibition of human recombinant PDE9A assessed at 10 uM after 60 mins by IMAP fluorescence polarization assay; procedure, shortened: as §5
[17] = target: T1, High affinity 3',5'-cyclic-AMP phosphodiesterase 7A; assay: Inhibition of human recombinant PDE7A1 assessed as inhibition of hydrolysis of [3H]cAMP after 20 mins by scintillation proximity assay; procedure, shortened: as §1
[18] = target: T4, 3',5'-cyclic-AMP phosphodiesterase 7B; assay: Inhibition of human recombinant PDE7B assessed as inhibition of hydrolysis of [3H]cAMP at 10 uM after 20 mins by scintillation proximity assay; procedure, shortened: as §1
[19] = target: T2, 3',5'-cyclic-AMP phosphodiesterase 4D; assay: Inhibition of human recombinant PDE4D3 assessed after 60 mins by IMAP fluorescence polarization assay
[20] = target: T3, 3',5'-cyclic-AMP phosphodiesterase 4B; assay: Inhibition of human recombinant PDE4B2 assessed after 60 mins by IMAP fluorescence polarization assay
Astrocyte [21] = assay: Inhibition of LPS-induced NO production in rat astrocytes; format: functional, cell-based
Mus musculus [22] = assay: Emetogenic potential in surrogate emesis CD1 mouse model assessed as effect on xyclacine/ketamine-induced loss of righting reflex at 5 mg/kg, sc; format: ADME, organism-based; parameters: dose 5 mg/kg, route subcutaneous; conditions: in vivo; procedure, shortened: as §2

| Compound | inhibition [1] [%] | inhibition [3] [%] | inhibition [5] [%] | inhibition [6] [%] | inhibition [7] [%] | inhibition [8] [%] | IC50 [12] [nM] | inhibition [14] [%] | inhibition [15] [%] | Activity (Phosphodiesterase 7) | inhibition [16] [%] | IC50 [17] [nM] | inhibition [18] [%] | Activity (Mus musculus [4]) | inhibition (Microglia) | Activity (SH-SY5Y [11]) | inhibition (Astrocyte [13]) | further results |
| --- | --- | --- | --- | --- | --- | --- | --- | --- | --- | --- | --- | --- | --- | --- | --- | --- | --- | --- |
| COc1ccc(C2CNC(=O)C2)cc1OC1CCCC1 (configuration not stated) [ROLIPRAM] | 9.42 | 3.1 |  |  |  |  |  |  |  |  |  |  |  | Toxic |  |  |  | Activity (Mus musculus [2]): Toxic |
| O=C(Nc1c(Cl)cncc1Cl)c1ccc(OC(F)F)c(OCC2CC2)c1 [ROFLUMILAST] |  |  |  |  |  |  |  |  |  |  |  |  |  | Toxic |  |  |  | Activity (Mus musculus [22]): Toxic |

Second part, led by results:

| inhibition [1] [%] | inhibition [3] [%] | inhibition [5] [%] | inhibition [6] [%] | inhibition [7] [%] | inhibition [8] [%] | IC50 [12] [nM] | inhibition [14] [%] | inhibition [15] [%] | Activity (Phosphodiesterase 7) | inhibition [16] [%] | IC50 [17] [nM] | inhibition [18] [%] | Compound | Activity (Mus musculus [4]) | inhibition (Microglia) | Activity (SH-SY5Y [11]) | inhibition (Astrocyte [13]) | further results |
| --- | --- | --- | --- | --- | --- | --- | --- | --- | --- | --- | --- | --- | --- | --- | --- | --- | --- | --- |
| 37 | 81 | 57.5 | 7 | 1.2 | 4 | 3000 | 36 | 28 | inactive | 7 | 370 | 82 | Nc1ccc(Sc2ccc(Cl)cc2[N+](=O)[O-])cc1 |  | Active | Active | Active | Activity (SH-SY5Y [9]): Active; Activity (Mus musculus [10]): Non-toxic |
| 27 | 85 | 29.4 | 65 | 2.4 | 69 | 600 | 39 | 21 | inactive | 1 | 180 | 94 | O=[N+]([O-])c1ccc(Sc2ccncc2)c(Cl)c1 |  | Active | Active | Active | IC50 [19]: 7300 nM; IC50 [20]: 6600 nM |
| 44 | 69 |  | 24 |  | 35 |  |  |  |  |  | 1290 | 39 | O=[N+]([O-])c1ccc(Sc2ccccn2)c(Cl)c1 |  | Active | Active | Active | inhibition (Astrocyte [21]): Active |
